{"data": "Assay results gathered from unrelated publications", "target": "Mitogen-activated protein kinase kinase kinase 13 (MAP3K13, Homo sapiens, UniProt O43283)", "Sequence (O43283 1-966, as in one of the studies)": "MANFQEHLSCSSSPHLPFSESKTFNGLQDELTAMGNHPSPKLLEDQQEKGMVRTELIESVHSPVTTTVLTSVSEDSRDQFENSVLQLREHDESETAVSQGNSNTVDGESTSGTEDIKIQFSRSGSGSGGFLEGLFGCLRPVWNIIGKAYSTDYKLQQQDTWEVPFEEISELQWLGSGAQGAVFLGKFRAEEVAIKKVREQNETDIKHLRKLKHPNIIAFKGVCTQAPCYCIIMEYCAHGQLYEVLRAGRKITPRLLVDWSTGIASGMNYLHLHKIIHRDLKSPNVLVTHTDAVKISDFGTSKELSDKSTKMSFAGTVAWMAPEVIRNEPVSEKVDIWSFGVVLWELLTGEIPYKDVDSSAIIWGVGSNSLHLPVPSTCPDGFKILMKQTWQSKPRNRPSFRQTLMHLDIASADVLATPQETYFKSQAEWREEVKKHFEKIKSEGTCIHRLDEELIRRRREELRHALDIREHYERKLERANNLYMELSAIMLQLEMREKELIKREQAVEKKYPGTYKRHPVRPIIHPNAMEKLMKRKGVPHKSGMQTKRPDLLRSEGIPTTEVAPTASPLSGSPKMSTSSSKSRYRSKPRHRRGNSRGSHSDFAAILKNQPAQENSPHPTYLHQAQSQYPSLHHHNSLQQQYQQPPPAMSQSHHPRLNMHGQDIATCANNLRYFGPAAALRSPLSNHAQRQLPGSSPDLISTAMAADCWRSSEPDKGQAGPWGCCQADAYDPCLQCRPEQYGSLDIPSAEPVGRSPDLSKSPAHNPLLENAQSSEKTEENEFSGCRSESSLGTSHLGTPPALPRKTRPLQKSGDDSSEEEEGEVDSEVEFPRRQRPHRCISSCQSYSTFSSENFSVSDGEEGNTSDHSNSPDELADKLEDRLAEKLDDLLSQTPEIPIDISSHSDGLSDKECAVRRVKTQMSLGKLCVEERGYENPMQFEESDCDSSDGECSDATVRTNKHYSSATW", "note": "Compare with care: the assays were run in different laboratories."}
{"Compound": "O=C(NCC1CCOCC1)c1n[nH]cc1NC(=O)c1c(F)cccc1F", "observed": "binding", "technique": "competition with immobilised ligand", "tested at": "1 µM", "remaining binding [%]": 84}
{"Compound": "CN(CCCC(F)(F)F)c1nccc(-c2cnn3ncccc23)n1", "observed": "binding", "tested at": "1 µM", "remaining binding [%]": 100}
{"Compound": "COc1ncc2cc3ccccc3nc2c1C#N", "observed": "cell-free assay", "technique": "competition with immobilised ligand", "tested at": "5 µM", "remaining binding [%]": 92}
{"Compound": "COc1ccc2c(c1)O[C@H](c1ccc(OC)c(OC)c1)C[C@@H]2NC(=O)C1(c2ccc3c(c2)OC(F)(F)O3)CC1", "observed": "cell-free assay", "technique": "competition with immobilised ligand", "tested at": "1 µM", "remaining binding [%]": 91}
{"Compound": "COc1ccnn2ncc(-c3ccnc(N(C)C)n3)c12", "observed": "binding", "tested at": "1 µM", "remaining binding [%]": 21}
{"Compound": "Cc1c(C(=O)O)cc(-c2ccc(C3CCNCC3)cc2)c2ccc(-c3ccc(C(F)(F)F)cc3)cc12", "observed": "binding", "technique": "competition with immobilised ligand", "tested at": "1 µM", "remaining binding [%]": 100}
{"Compound": "c1cncc(-c2cccc(Nc3nccc(NC4CCCCC4)n3)c2)c1", "observed": "binding", "technique": "competition with immobilised ligand", "tested at": "10 µM", "remaining binding [%]": 83}
{"Compound": "F[C@@H]1CCN(c2nccc(-c3cnn4ncccc34)n2)C1", "observed": "binding", "tested at": "1 µM", "remaining binding [%]": 100}
{"Compound": "COCCOc1nc(-c2ccc(Cl)nc2)nc2c1CN(C(=O)c1ncn3ccccc13)CC2", "observed": "cell-free assay", "technique": "competition with immobilised ligand", "tested at": "0.1 µM", "remaining binding [%]": 87}
{"Compound": "CNC(=O)[C@@H]1CC[C@@H](n2c(-c3ccc4cnccc4c3)nc3ccc(C(=O)NCc4cccc(C(N)=O)c4)cc32)C1", "observed": "binding", "technique": "competition with immobilised ligand", "tested at": "1 µM", "remaining binding [%]": 100}
{"Compound": "C[C@@H]1CCN(c2nccc(-c3cnn4ncccc34)n2)C1", "observed": "binding", "tested at": "1 µM", "remaining binding [%]": 71}
{"Compound": "O=C(NCCCC1CCCCC1)c1ccc(CNC(=O)c2cnn(-c3ccccc3)c2C(F)(F)F)cc1", "observed": "cell-free assay", "technique": "competition with immobilised ligand", "tested at": "0.1 µM", "remaining binding [%]": 100}
{"Compound": "COc1cnc(Nc2cccc(S(N)(=O)=O)c2)nc1N1CCN(c2ccccc2)C(=O)C1", "observed": "binding", "technique": "competition with immobilised ligand", "tested at": "1 µM", "remaining binding [%]": 100}
{"Compound": "O=C(c1ccc(Nc2nccc(-c3cc4ccccc4s3)n2)cc1)N1CCC(N2CCCC2)CC1", "observed": "binding", "technique": "competition with immobilised ligand", "tested at": "1 µM", "remaining binding [%]": 68}
{"Compound": "O=C(O)[C@@H]1[C@@H](Cn2nnc3ccccc3c2=O)CC[C@H]1C(=O)c1ccc(OCCC2CCOCC2)cc1", "observed": "cell-free assay", "technique": "competition with immobilised ligand", "tested at": "1 µM", "remaining binding [%]": 70}
{"Compound": "O=C(c1ccc(Nc2ncc(Cl)c(-c3ccc(Cl)s3)n2)cc1)N1CCC(N2CCCC2)CC1", "observed": "binding", "technique": "competition with immobilised ligand", "tested at": "1 µM", "remaining binding [%]": 48}
{"Compound": "CN(C)c1nccc(-c2cnc3ncccn23)n1", "observed": "binding", "tested at": "1 µM", "remaining binding [%]": 76}
{"Compound": "O=C(NCCCN1CCOCC1)c1ccc(Nc2nccc(-c3cc4ccccc4s3)n2)cc1", "observed": "binding", "technique": "competition with immobilised ligand", "tested at": "1 µM", "remaining binding [%]": 79}
{"Compound": "N[C@@H]1CCN(c2nccc(-c3cnn4ncccc34)n2)C1", "observed": "binding", "tested at": "1 µM", "remaining binding [%]": 100}
{"Compound": "COc1cc(-c2cn(C3CCc4c(F)cccc4N(CC(F)(F)F)C3=O)nn2)ccc1-n1cnc(C)c1 (centres unmarked)", "observed": "cell-free assay", "technique": "competition with immobilised ligand", "tested at": "1 µM", "remaining binding [%]": 75}
